ChEMBL document CHEMBL1177882, “Novel bisstyryl derivatives of bakuchiol: targeting oral cavity pathogens” (2010)
Converted amounts (≈) assume the structure as drawn. The source made the active and inactive calls. No cut-off for these calls is given here.

Tests used:
[1] = system: Streptococcus mutans; assay: Antibacterial activity against Streptococcus mutans ATCC 25175 after 48 hrs by broth microdilution method; type: functional; settings: ATCC 25175, 48 h
[2] = system: Actinomyces viscosus; assay: Antibacterial activity against Actinomyces viscosus ATCC 15987 after 48 hrs by broth microdilution method; type: functional; settings: ATCC 15987, 48 h
[3] = system: Streptococcus sanguinis; assay: Antibacterial activity against Streptococcus sanguinis ATCC 10556 after 48 hrs by broth microdilution method; type: functional; settings: ATCC 10556, 48 h
[4] = system: Fusobacterium nucleatum; assay: Antibacterial activity against Fusobacterium nucleatum ATCC 10953 after 48 hrs by broth microdilution method; type: functional; settings: ATCC 10953, 48 h
Method in brief: (§1)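 Broth microdilution MIC for obligate anaerobes, run in their growth media (Wilkins–Chalgren for F. nucleatum and P. intermedia; supplemented Todd Hewitt broth for P. gingivalis). Inoculum suspended in Brucella broth, final 5 × 10^6 cfu/ml. Twofold dilutions, final 0.12–128 µg/ml. Incubated anaerobically (90% N2/5% H2/5% CO2) at 37 °C for 48 h; MIC is the lowest concentration without turbidity.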

[5] = system: Prevotella intermedia; assay: Antibacterial activity against Prevotella intermedia ATCC 25611 after 48 hrs by broth microdilution method; type: functional; settings: ATCC 25611, 48 h; method in brief: as §1
[6] = system: Porphyromonas gingivalis; assay: Antibacterial activity against Porphyromonas gingivalis ATCC 33277 after 48 hrs by broth microdilution method; type: functional; settings: ATCC 33277, 48 h; method in brief: as §1
[7] = system: Streptococcus mutans; assay: Antibacterial activity against Streptococcus mutans ATCC 25175 assessed as inhibition of biofilm formation after 18 hrs; type: functional
Method in brief: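 Single-species S. mutans biofilm grown in flat-bottom polystyrene wells, BHI with 2% sucrose, 6 × 10^7 cfu/ml final, compound twofold 0.12–128 µg/ml, 18 h at 37 °C in 5% CO2. Wells rinsed with PBS pH 7.2, methanol-fixed, stained with 0.1% crystal violet, eluted in 95% ethanol, A595 read. % inhibition relative to untreated control; MBIC50 is the lowest concentration giving ≥50% inhibition.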

[8] = system: Streptococcus mutans; assay: Antibacterial activity against Streptococcus mutans ATCC 25175 after 24 hrs by broth microdilution method; settings: ATCC 25175, 24 h
[9] = system: Actinomyces viscosus; assay: Antibacterial activity against Actinomyces viscosus ATCC 15987 after 24 hrs by broth microdilution method; settings: ATCC 15987, 24 h
[10] = system: Streptococcus sanguinis; assay: Antibacterial activity against Streptococcus sanguinis ATCC 10556 after 24 hrs by broth microdilution method; settings: ATCC 10556, 24 h
[11] = system: Streptococcus mutans; assay: Antibacterial activity against Streptococcus mutans ATCC 25175 assessed as decrease in cell viability at 2 time MIC after 60 mins by serial dilution method relative to control; type: functional
Method in brief: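 S. mutans suspension from an 18 h culture (~1 × 10^9 cfu/ml) diluted 1:20 into phosphate buffer containing compound at 2 × MIC. Incubated 60 min at 37 °C, then serially diluted in saline and plated on BHI agar. Colonies counted after 48 h at 37 °C in 5% CO2; viability given as CFU/ml relative to untreated cells.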

[12] = system: Streptococcus mutans; assay: Antibacterial activity against Streptococcus mutans ATCC 25175 assessed as increase of cell membrane permeability at 2 time MIC after 60 mins propidium iodide staining by flow cytometry; type: functional, organism-based
Method in brief: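 Overnight BHI culture of S. mutans washed into 50 mmol/l sodium phosphate pH 7.1 (~1 × 10^9 cfu/ml), diluted 1:20 into buffer with compound at 2 × MIC. Incubated 60 min at room temperature; aliquots diluted in buffer and stained with propidium iodide at 10 µg/ml final on ice. The percentage of PI-stained cells was measured by flow cytometry.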

[13] = system: Streptococcus mutans; assay: Antibacterial activity against Streptococcus mutans ATCC 25175 assessed as 280 nm absorbing material release at 2 time MIC after 60 mins by spectrophotometric analysis; type: functional, organism-based
Method in brief: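 S. mutans prepared in 50 mmol/l phosphate pH 7.1 (~1 × 10^9 cfu/ml) was exposed to compound at 2 × MIC for 60 min at 37 °C. Supernatant taken after centrifugation (10,000 g, 10 min) and read at A280. Release is expressed as % of a total-release control made by lysozyme treatment (100 µg/ml, 60 min, 37 °C) plus sonication.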

SMILES | MBC [1] [µg/mL] | MBC [2] [µg/mL] | MBC [3] [µg/mL] | MBC [4] [µg/mL] | MIC [4] [µg/mL] | MBC [5] [µg/mL] | MIC [5] [µg/mL] | MBC [6] [µg/mL] | MIC [6] [µg/mL] | MBIC50 [7] [µg/mL] | MIC [8] [µg/mL] | MIC [9] [µg/mL] | MIC [10] [µg/mL] | Activity [11] | Activity [12] | Activity [13]
COc1ccccc1/C=C/[C@@](C)(/C=C/c1ccc(O)cc1)CCC=C(C)C | 8 (≈ 22.1 µM) | 4 (≈ 11 µM) | 4 (≈ 11 µM) | 32 (≈ 88.3 µM) | 16 (≈ 44.1 µM) | 4 (≈ 11 µM) | 2 (≈ 5.52 µM) | 2 (≈ 5.52 µM) | 1 (≈ 2.76 µM) | 8 | 4 (≈ 11 µM) | 2 (≈ 5.52 µM) | 2 (≈ 5.52 µM) | – | – | –
Oc1cc(Cl)ccc1Oc1ccc(Cl)cc1Cl [TRICLOSAN] | 8 (≈ 27.6 µM) | 8 (≈ 27.6 µM) | 4 (≈ 13.8 µM) | 2 (≈ 6.91 µM) | 2 (≈ 6.91 µM) | 1 (≈ 3.45 µM) | 1 (≈ 3.45 µM) | 2 (≈ 6.91 µM) | 2 (≈ 6.91 µM) | – | 4 (≈ 13.8 µM) | 4 (≈ 13.8 µM) | 4 (≈ 13.8 µM) | – | – | –
C=C[C@@](C)(/C=C/c1ccc(O)cc1)CC/C=C(/C)C=O | 128 (≈ 473 µM) | 64 (≈ 237 µM) | 64 (≈ 237 µM) | 64 (≈ 237 µM) | 32 (≈ 118 µM) | 64 (≈ 237 µM) | 32 (≈ 118 µM) | 16 (≈ 59.2 µM) | 16 (≈ 59.2 µM) | – | 64 (≈ 237 µM) | 32 (≈ 118 µM) | 32 (≈ 118 µM) | – | – | –
C=C[C@@](C)(/C=C/c1ccc(OC(C)=O)cc1)CCC=C(C)C [ACETYLBAKUCHIOL] | > 128 | 64 (≈ 214 µM) | 16 (≈ 53.6 µM) | > 128 | > 128 | 64 (≈ 214 µM) | 64 (≈ 214 µM) | 8 (≈ 26.8 µM) | 8 (≈ 26.8 µM) | – | 128 (≈ 429 µM) | 32 (≈ 107 µM) | 16 (≈ 53.6 µM) | – | – | –
C=C[C@@](C)(/C=C/c1ccc(O)c(N)c1)CCC=C(C)C | 32 (≈ 118 µM) | 32 (≈ 118 µM) | 32 (≈ 118 µM) | 64 (≈ 236 µM) | 32 (≈ 118 µM) | 32 (≈ 118 µM) | 16 (≈ 59 µM) | 4 (≈ 14.7 µM) | 2 (≈ 7.37 µM) | – | 16 (≈ 59 µM) | 16 (≈ 59 µM) | 16 (≈ 59 µM) | – | – | –
CCCOc1ccc(/C=C/[C@@](C)(/C=C/c2ccc(O)cc2)CCC=C(C)C)cc1Cl | 8 (≈ 18.8 µM) | 64 (≈ 151 µM) | 32 (≈ 75.3 µM) | 128 (≈ 301 µM) | 64 (≈ 151 µM) | 32 (≈ 75.3 µM) | 16 (≈ 37.6 µM) | 4 (≈ 9.41 µM) | 4 (≈ 9.41 µM) | – | 32 (≈ 75.3 µM) | 32 (≈ 75.3 µM) | 16 (≈ 37.6 µM) | – | – | –
C=C[C@@](C)(/C=C/c1ccc(OC)cc1)CCC=C(C)C | > 128 | > 128 | > 128 | > 128 | > 128 | > 128 | > 128 | 32 (≈ 118 µM) | 32 (≈ 118 µM) | – | > 128 | > 128 | > 128 | inactive | Active | Active
C=C[C@@](C)(/C=C/c1ccc(O)cc1)CCC1OC1(C)C (some centres not stated) | > 128 | 128 (≈ 470 µM) | > 128 | > 128 | > 128 | 128 (≈ 470 µM) | 64 (≈ 235 µM) | 64 (≈ 235 µM) | 32 (≈ 117 µM) | – | 128 (≈ 470 µM) | 64 (≈ 235 µM) | 128 (≈ 470 µM) | – | – | –
CC(C)=CCC[C@@](C)(/C=C/c1ccc(N)cc1)/C=C/c1ccc(O)cc1 | 4 (≈ 11.5 µM) | 2 (≈ 5.76 µM) | 4 (≈ 11.5 µM) | > 128 | > 128 | 4 (≈ 11.5 µM) | 2 (≈ 5.76 µM) | 2 (≈ 5.76 µM) | 1 (≈ 2.88 µM) | – | 2 (≈ 5.76 µM) | 2 (≈ 5.76 µM) | 2 (≈ 5.76 µM) | – | – | –
